Source: PubChem BioAssay (The Scripps Research Institute Molecular Screening Center)
RBBP9 inhibitor: human RBBP9 inhibitors, primary screen, biochemical, fluorescence polarization, FP-Rh probe, HTS | Serine hydrolase RBBP9 (Homo sapiens), O75884 | recombinant RBBP9 | inhibition, % at 7.94 µM | 220,000 tested, 0.2% active;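 active = inhibition above the campaign mean of all tested compounds plus 3 SD, cut at about 14% in these data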;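 note: plate controls were DMSO wells with RBBP9 for no effect and wells lacking RBBP9 protein for full effect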
Target sequence (O75884 whole entry, looked up): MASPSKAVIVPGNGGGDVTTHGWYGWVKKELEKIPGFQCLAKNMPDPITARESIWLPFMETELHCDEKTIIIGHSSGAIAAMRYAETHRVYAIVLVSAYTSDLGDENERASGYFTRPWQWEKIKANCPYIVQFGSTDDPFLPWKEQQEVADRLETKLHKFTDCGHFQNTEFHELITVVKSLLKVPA
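Measured by: FP readout at 525/598 nm; material: recombinant human RBBP9; also added: Serine-hydrolase probe FP-Rh, 375 nM pre-mixing; medium: Tris buffer pH 8.0, NaCl, Pluronic; replication: one well per compound; doses: one concentration, 7.94 µM nominal, 0.794% DMSO; timing: preincubation 30 min plus labeling 45 min at 25 °C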
MBD2 inh: inhibitors of MBD2 binding to methylated DNA, primary screen, biochemical, TR-FRET, DNA-binding domain, human | MBD2 binding to methylated oligonucleotide | AID 686964, 2013 | inhibition, % at 4.4 µM | Methyl-CpG-binding domain protein 2 (Homo sapiens), Q9UBB5 | 370,000 tested, 0.31% active; in the data active = inhibition above about 13%
LEDGF integ inh: blockers of LEDGF/p75-dependent integrase strand transfer – biochemical, TR-FRET, high throughput, primary screen. HIV-1 integrase (with human LEDGF/p75). TR-FRET IN-LEDGF/p75 DNA integration, Eu/Cy5. inhibition, % at 3.7 µM. 370,000 tested, 0.64% active. AID 743269, 2014;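 active = inhibition above the screen-wide mean plus 3 SD, cut at about 13% in these data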;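 note: signal is the Cy5 over europium emission ratio at 671 and 618 nm; 0% = plate median of compound wells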
PRMT1 inh: PRMT1 methyltransferase inhibitors, primary screen, biochemical, fluorescence polarization | Protein arginine N-methyltransferase 1 (Homo sapiens), Q99873 | recombinant PRMT1, activity-based probe fluorescence polarization | inhibition, % at 2.79 µM | 370,000 tested, 1.3% active | AID 652257, 2013;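 active = inhibition above about 21% made by adding two undisclosed values, limit read from the data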
Target sequence (Q99873 whole entry, looked up): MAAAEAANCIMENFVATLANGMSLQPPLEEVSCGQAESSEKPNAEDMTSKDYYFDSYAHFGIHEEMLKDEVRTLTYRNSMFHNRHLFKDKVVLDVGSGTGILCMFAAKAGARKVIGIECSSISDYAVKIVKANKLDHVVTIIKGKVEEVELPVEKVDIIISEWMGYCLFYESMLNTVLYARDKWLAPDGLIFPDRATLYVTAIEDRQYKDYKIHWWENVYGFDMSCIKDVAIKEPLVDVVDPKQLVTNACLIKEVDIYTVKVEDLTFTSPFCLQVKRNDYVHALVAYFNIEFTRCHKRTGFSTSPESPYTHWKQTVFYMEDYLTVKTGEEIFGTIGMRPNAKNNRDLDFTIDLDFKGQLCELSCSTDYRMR
UHRF1 binding: UHRF1 methylated DNA binding inhibitors, primary screen, counter-screen for MBD2 inhibitor project, biochemical, TR-FRET, human UHRF1, single concentration | 370,000 tested, 0.75% active | inhibition, % at 4.4 µM | UHRF1 binding to methylated oligo | E3 ubiquitin-protein ligase UHRF1 (Homo sapiens), Q96T88; in the data active = inhibition above about 21%;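 note: UHRF1 SRA domain binding a hemimethylated CpG hairpin DNA probe; 0% = median of test compound wells and 100% = reference inhibitor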
ABHD5 PLIN5 PPI: ABHD5-PLIN5 interaction inhibitors, primary screen, cell lysate, split luciferase complementation, luminescence | Split G. princeps luciferase complementation, 4 h | 360,000 tested, 0.78% active | inhibition, % at 4 µM;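 active = inhibition above the mean inhibition across every tested compound plus 3 SD, cut at about 22% in these data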;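 note: 0% = DMSO only wells and the 100% control is not disclosed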
* hit, by the source's call; nt = no result shown. An excerpt weighted towards active compounds, which were near 3.1% of everything screened.

SMILES	RBBP9 inhibitor	MBD2 inh	LEDGF integ inh	PRMT1 inh	UHRF1 binding	ABHD5 PLIN5 PPI
C[C@@H]1CN([C@@H](C)CO)S(=O)(=O)c2ccc(C#CC3CCCCC3)cc2O[C@@H]1CN(C)Cc1cccnc1	nt	10.6	1.8	-0.4	23.7*	2.2
C[C@H](O)[C@@H]1C(=O)N2CCc3c([nH]c4c(-c5ccccc5)cccc34)[C@@H]2C[C@@H]1N(C)C(=O)/C=C/c1ccccc1	nt	-2.6	1.6	-3.3	-0.7	nt
CNC(=O)c1ccc(NC(=O)CN2c3cccc4cccc(c34)S2(=O)=O)cc1	nt	-1.0	1.8	-0.8	-8.3	8.0
CCCCS(=O)c1c(O)c2ccccc2[nH]c1=O (configuration not stated)	-4.9	6.9	-3.3	22.2*	3.2	-2.7
CCC(C)n1c(NC(=O)c2ccccc2)c(C#N)c2nc3ccccc3nc21 (configuration not stated)	-6.2	1.6	28.4*	-1.8	8.1	-36.6
Cc1cc(C(=O)NCc2cccs2)c(C)o1	-7.4	-0.7	13.1	21.5*	15.1	5.2
CNC(=O)c1ccccc1C1(O)c2ccccc2CCc2ccccc21	nt	-0.8	-2.5	8.1	1.5	nt
C[C@H](CO)N1C[C@H](C)[C@@H](CN(C)Cc2ccc3c(c2)OCO3)Oc2c(NC(=O)C3CCCCC3)cccc2C1=O	nt	-5.8	0.8	-0.7	0.0	8.7
Cc1ccc(-c2c[n+](CC(=O)Nc3ccc(C)cc3C)c3n2CCC3)cc1	-0.2	-0.1	-4.3	-4.5	37.0*	2.1
CCOC(=O)CC[C@H]1CC[C@]2(CCCN(C(=O)c3ccccc3)C2)O1	nt	-0.4	-1.4	9.8	-0.9	nt
O=C(Nc1cccc(S(=O)(=O)NC2=NCCC2)c1)c1cc(-c2ccco2)nc2ccccc12	-8.5	24.5*	16.9*	14.4	30.4*	8.3
C/C(=C/c1oc2ccc(O)cc2c1[N+](=O)[O-])N(C)C	-5.1	-3.4	1.0	24.2*	-1.4	4.3
Cc1ccc(NC(=O)C2CC3CCC2C3)cc1 (configuration not stated)	nt	0.4	1.0	0.2	-0.7	nt
CNS(=O)(=O)c1cccc(C(=O)OCC(=O)N2CCN(C(=O)c3ccco3)CC2)c1	nt	0.8	-1.8	1.1	-2.3	5.4
CCCCCn1c(=O)[nH]c2cc(C(=O)O)ccc2c1=O	-8.1	1.0	3.0	-2.7	-3.9	-4.0
Cc1c(C(=O)NNc2cc(=O)n(C)c(=O)n2C)cccc1[N+](=O)[O-]	-0.1	9.5	-2.5	23.3*	1.9	10.1
CCOc1ccc(N2C(=O)c3cccnc3C2Nc2ccc(Cl)cc2)cc1 (configuration not stated)	-2.9	2.3	0.0	8.4	5.6	8.4
Cc1cc(-c2n[nH]c(=S)n2/N=C/c2cccc(O)c2)n[nH]1	-12.3	0.7	-3.5	2.1	1.3	-0.2
CCOc1cc(OCC)cc(C(=O)N2CCC[C@@H]2C(=O)N2CCC[C@@H]2C(=O)NCc2cccc(OC)c2)c1	nt	0.8	3.4	-0.1	3.5	nt
N#CC(C#N)=C1C=CC=CN1/C(=C\c1ccco1)C(=O)c1ccc(Br)cc1	3.4	0.2	-1.3	13.8	-1.8	91.8*
O=C(O)c1ccc(-c2ccc(/C=c3/sc4nc5ccccc5n4c3=O)o2)cc1Cl	nt	8.0	7.9	12.4	39.9*	4.3
CCC[C@H]1[C@@H](OC(=O)NCc2ccco2)CC[C@@]23CCCN2C(=O)CCC[C@@H]13	nt	-7.7	3.2	4.2	0.4	nt
O=Cc1cn(CC(=O)Nc2ccc3c(c2)OCO3)c2ccccc12	-3.6	5.6	-3.6	1.8	35.3*	-1.9
CS(=O)(=O)c1ncc(Cl)c(C(=O)Nc2ccc(N3CCOCC3)cc2)n1	-0.8	nt	nt	nt	nt	60.3*
COC(=O)[C@H]1C[C@@]2(N3CCCCC3)c3ccccc3N(S(=O)(=O)c3ccccc3)[C@H]2N1	nt	-0.2	0.9	-0.4	-1.0	nt
SMILES	RBBP9 inhibitor	MBD2 inh	LEDGF integ inh	PRMT1 inh	UHRF1 binding	ABHD5 PLIN5 PPI
Cc1cc(C)c(NC(=O)CCCN2CCN(C)CC2)c(C)c1	-0.9	3.5	-3.1	1.3	1.8	5.3
CC(C)c1ccc(S(=O)(=O)/N=C2\C=C(NS(=O)(=O)c3ccccc3)C(=O)c3ccccc32)cc1	nt	-15.5	25.3*	-4.7	-3.8	-12.8
N#Cc1cn(CC(=O)NCC2CCCO2)c2ccccc12 (configuration not stated)	6.4	2.9	-2.0	-1.6	22.7*	0.3
O=C(CSc1ccc2c(c1)OCCO2)NCc1ccco1	-3.6	5.8	6.7	21.8*	5.1	0.2
O=C1CCCc2oc3c(c21)CCCC3	3.1	11.6	-5.6	5.0	23.2*	-0.8
COC(=O)c1ccc(N)cc1O	0.9	0.4	0.2	-0.2	-2.2	4.4
NS(=O)(=O)c1ccc(CNC(=O)/C=C/c2ccco2)cc1	-13.5	4.3	4.8	18.2	9.2	22.8*
CCCN1CCCCC(NC(=O)COCc2ccccc2)C1=O (configuration not stated)	nt	0.5	-2.3	4.7	3.0	nt
CC(C)c1ccc(C2CC(=O)N3CN(Cc4ccco4)CSC3=C2C#N)cc1 (configuration not stated)	-3.4	-5.4	-2.8	19.1	-4.4	-6.1
CCCCn1c(NC(C)CC)nc2c1c(=O)[nH]c(=O)n2C (configuration not stated)	-2.4	-1.8	-1.5	0.6	98.5*	0.9
CC(/C=N/n1c(-c2ccco2)n[nH]c1=S)=C\c1ccco1	-7.4	-3.7	9.5	11.4	-1.8	1.8
O=C(Nc1csc([N+](=O)[O-])c1)Nc1ccccc1Cl	-0.5	-6.0	-0.3	-3.9	-1.4	-3.2
C#CCOCCOCCOCCNc1nc(N2CCN(C(=O)CCCCCCCCCCNC(=O)[C@H](CCCCN)n3cc(C)nn3)CC2)nc(N2CCN(C(=O)CCCCCCCCCCNC(=O)[C@@H]([C@H](C)CC)n3cc(CCCCCN)nn3)CC2)n1	nt	nt	nt	nt	nt	45.0*
Cc1c(O)nc(SCC(=O)Nc2ccc3c4c(cccc24)CC3)n(-c2ccc(F)cc2)c1=O	-6.0	-3.7	2.0	24.6*	-3.8	-3.6
CN1CCCCC(NC(=O)COCc2ccccc2)C1=O (configuration not stated)	nt	-8.2	6.3	-3.1	-1.0	nt
C#CCOCCOCCOCCNc1nc(N2CCOCC2)nc(N2CCN(C(=O)CCCCCCCCCCNC(=O)[C@@H]([C@H](C)O)n3cc(C)nn3)CC2)n1	nt	6.4	-1.2	3.7	-0.5	-5.4
CCOC(=O)Cc1csc(NC(=O)CSc2nnc3ccccn23)n1	-9.4	-9.1	-0.6	3.4	32.5*	-1.4
CCN(CCn1cccn1)C(=O)c1cc(COc2ccccc2SC)on1	nt	2.2	-1.6	1.0	35.0*	3.5
COC(=O)C1CN(Cc2ccc(F)cc2)CCS(=O)(=O)N1Cc1cn(Cc2ccc(F)cc2)nn1 (configuration not stated)	nt	3.2	-1.9	1.7	8.7	nt
